Data reported in ChEMBL document CHEMBL4007461, “Synthesis, Antiviral Potency, in Vitro ADMET, and X-ray Structure of Potent CD4 Mimics as Entry Inhibitors That Target the Phe43 Cavity of HIV-1 gp120” (J Med Chem, 2017).
≈ marks a conversion by molar mass, not a printed value.

Experiments:
[1] = Unbound fraction in human plasma at 5 uM by LC-MS/MS based equilibrium dialysis; assay type: ADME, cell-free
[2] = system: Human immunodeficiency virus 1; experiment: microbe, parasite or virus in culture; conditions: Human immunodeficiency virus 1, subtype A QB726.70M.ENV.C4
[3] = Apparent permeability from apical to basolateral side in human Caco2 cells at 10 uM at pH 7.4 by LC-MS/MS analysis; assay type: ADME, cell-based; conditions: Caco-2, pH 7.4
Method in brief: (§1)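 Caco-2 cells, passage 40-60, seeded on Transwell inserts at 1 x 10^5 cells/cm2 and grown 20 days in DMEM. Monolayers equilibrated 40 min in HBSS. Donor: compound at 10 µM final, 1% DMSO, in HBSS pH 7.4 with lucifer yellow as integrity marker. Sampled at 120 min, A-B and B-A, in duplicate, by LC-MS/MS. Papp = (dQ/dt)/(C0 × A); efflux ratio = Papp(B-A)/Papp(A-B).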

[4] = system: Human immunodeficiency virus 1; experiment: Antiviral activity against ENV pseudotyped CCR5-tropic HIV1 subtype C 225925-2, clone 22; assay type: functional; conditions: Human immunodeficiency virus 1, subtype C 225925-2, clone 22
Method in brief: (§2)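 Env-pseudotyped viruses made by co-transfecting HEK293T cells with an Env-deleted pSG3 backbone (8 µg) and an Env-expression plasmid (8 µg). Supernatants were harvested 2 days after transfection, filtered, titered and stored at −80 °C. They were used for single-cycle infection, and IC50 was taken from percent inhibition.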

Cytochrome P450 2D6 = Cytochrome P450 2D6 (Homo sapiens, UniProt P10635); experiment: Inhibition of CYP2D6 in human liver microsomes using dextromethorphan as substrate after 5 mins in presence of NADPH by LC-MS/MS analysis; assay type: ADME
Cytochrome P450 2D6, sequence (P10635 whole entry): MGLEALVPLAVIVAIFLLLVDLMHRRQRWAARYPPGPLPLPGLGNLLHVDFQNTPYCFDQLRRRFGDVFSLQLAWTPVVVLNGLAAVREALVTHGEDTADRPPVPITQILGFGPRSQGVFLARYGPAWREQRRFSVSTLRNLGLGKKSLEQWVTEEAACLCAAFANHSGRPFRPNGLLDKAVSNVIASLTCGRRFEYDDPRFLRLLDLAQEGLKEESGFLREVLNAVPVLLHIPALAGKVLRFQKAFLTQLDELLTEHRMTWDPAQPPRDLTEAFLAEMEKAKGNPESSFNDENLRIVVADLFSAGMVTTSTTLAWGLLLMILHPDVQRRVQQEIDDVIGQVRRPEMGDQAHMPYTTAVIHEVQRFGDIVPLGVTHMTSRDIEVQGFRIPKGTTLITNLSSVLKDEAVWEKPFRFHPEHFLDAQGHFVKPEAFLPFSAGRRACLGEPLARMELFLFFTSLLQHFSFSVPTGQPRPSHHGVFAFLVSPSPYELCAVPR

[5] = system: Human immunodeficiency virus 1; experiment: microbe, parasite or virus in culture; conditions: Human immunodeficiency virus 1, subtype A2/D QG393.60M.ENV.B8
Cytochrome P450 2C19 = Cytochrome P450 2C19 (Homo sapiens, UniProt P33261); experiment: Inhibition of CYP2C19 in human liver microsomes using mephenytoin as substrate after 60 mins in presence of NADPH by LC-MS/MS analysis; assay type: ADME
Cytochrome P450 2C19, sequence (P33261 whole entry): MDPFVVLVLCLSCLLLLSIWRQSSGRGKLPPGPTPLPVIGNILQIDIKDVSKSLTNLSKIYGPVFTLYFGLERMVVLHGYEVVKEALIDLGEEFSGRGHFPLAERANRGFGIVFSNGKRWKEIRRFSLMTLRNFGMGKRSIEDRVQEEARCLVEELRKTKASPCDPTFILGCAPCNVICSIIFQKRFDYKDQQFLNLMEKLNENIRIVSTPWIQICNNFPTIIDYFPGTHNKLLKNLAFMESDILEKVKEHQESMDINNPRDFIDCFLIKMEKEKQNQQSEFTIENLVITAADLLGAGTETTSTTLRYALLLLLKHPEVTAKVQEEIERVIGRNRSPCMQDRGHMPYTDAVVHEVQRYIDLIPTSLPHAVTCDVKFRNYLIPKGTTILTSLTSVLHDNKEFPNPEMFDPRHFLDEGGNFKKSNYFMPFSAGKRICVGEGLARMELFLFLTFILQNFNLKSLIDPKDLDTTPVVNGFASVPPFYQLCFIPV

[6] = system: Human immunodeficiency virus 1; experiment: microbe, parasite or virus in culture; conditions: Human immunodeficiency virus 1, pCAAN5342 clone A2
[7] = system: Human immunodeficiency virus 1; experiment: microbe, parasite or virus in culture; conditions: Human immunodeficiency virus 1, subtype A/G CRF02_AG clone 278
[8] = Inhibition of HIV1 HXB2 gp120-mediated cell to cell fusion using human MAGI-CCR5 cells as indicator cells and Env/Tat-expressing HL2/3 cells as effector cells preincubated with MAGI-CCR5 cells for 1 hr followed by HL2/3 cells addition by beta-galactosidase reporter gene assay; conditions: Human immunodeficiency virus 1, HXB2
[9] = Inhibition of CYP1A in human liver microsomes using ethoxyresorufin as substrate after 5 mins in presence of NADPH by LC-MS/MS analysis
[10] = Apparent permeability from basolateral to apical side in human Caco2 cells at 10 uM at pH 7.4 by LC-MS/MS analysis; assay type: ADME, cell-based; conditions: Caco-2, pH 7.4; method in brief: as §1
[11] = system: Human immunodeficiency virus 1; experiment: microbe, parasite or virus in culture; conditions: Human immunodeficiency virus 1, subtype C Du422, clone 1
[12] = system: Human immunodeficiency virus 1; experiment: Antiviral activity against ENV pseudotyped CCR5-tropic HIV1 subtype C 6936-2, clone 21; assay type: functional; conditions: Human immunodeficiency virus 1, subtype C 6936-2, clone 21; method in brief: as §2
[13] = system: Human immunodeficiency virus 1; experiment: Antiviral activity against ENV pseudotyped CCR5-tropic HIV1 subtype D QD435.100M.ENV.E1; assay type: functional; conditions: Human immunodeficiency virus 1, subtype D QD435.100M.ENV.E1
Cytochrome P450 2C9 = Cytochrome P450 2C9 (Homo sapiens, UniProt P11712); experiment: Inhibition of CYP2C9 in human liver microsomes using tolbutamide as substrate after 60 mins in presence of NADPH by LC-MS/MS analysis; assay type: ADME
Cytochrome P450 2C9, sequence (P11712 whole entry): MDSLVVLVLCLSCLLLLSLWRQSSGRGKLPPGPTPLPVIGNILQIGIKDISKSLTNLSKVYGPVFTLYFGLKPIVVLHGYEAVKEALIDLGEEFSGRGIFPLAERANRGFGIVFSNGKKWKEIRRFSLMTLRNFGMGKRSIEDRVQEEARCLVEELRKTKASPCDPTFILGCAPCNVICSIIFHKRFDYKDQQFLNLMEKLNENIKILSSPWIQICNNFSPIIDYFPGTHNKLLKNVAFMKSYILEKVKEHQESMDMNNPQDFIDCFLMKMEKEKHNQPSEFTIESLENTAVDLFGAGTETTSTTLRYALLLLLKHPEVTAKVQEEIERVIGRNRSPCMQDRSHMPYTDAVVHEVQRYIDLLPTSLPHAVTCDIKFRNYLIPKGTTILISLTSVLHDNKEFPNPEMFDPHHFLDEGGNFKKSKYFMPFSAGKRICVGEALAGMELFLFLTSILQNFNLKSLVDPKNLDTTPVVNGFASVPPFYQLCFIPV

[14] = system: Vesicular stomatitis virus; experiment: Antiviral activity against G-glycoprotein expressing VSV; assay type: functional
Method in brief: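 VSV-G pseudovirus made in HEK293T cells from pVPack-VSV-G, MLV gag-pol pVPack-GP and pFB-luc plasmids. Virus was preincubated 30 min with graded compound concentrations, then added to U87-CD4-CXCR4 cells (1 x 10^4/well, plated overnight).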

[15] = system: Human immunodeficiency virus 1; experiment: microbe, parasite or virus in culture; conditions: Human immunodeficiency virus 1, subtype D/A BF535.W6M.ENV.A1
[16] = Inhibition of HIV1 reverse transcriptase by colorimetric assay; design: species or system Human immunodeficiency virus 1
Method in brief: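 HIV-1 reverse transcriptase activity measured with a commercial colorimetric reverse transcriptase kit, following the maker's instructions.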

[17] = system: Human immunodeficiency virus 1; experiment: Antiviral activity against ENV pseudotyped CCR5-tropic HIV1 subtype C 25711-2, clone 4; assay type: functional; conditions: Human immunodeficiency virus 1, subtype C 25711-2, clone 4
[18] = target: Voltage-gated inwardly rectifying potassium channel KCNH2 (Homo sapiens, UniProt Q12809); experiment: Inhibition of human ERG expressed in CHO cells by patch clamp electrophysiology assay; assay type: cell-based
Voltage-gated inwardly rectifying potassium channel KCNH2, sequence (Q12809 whole entry): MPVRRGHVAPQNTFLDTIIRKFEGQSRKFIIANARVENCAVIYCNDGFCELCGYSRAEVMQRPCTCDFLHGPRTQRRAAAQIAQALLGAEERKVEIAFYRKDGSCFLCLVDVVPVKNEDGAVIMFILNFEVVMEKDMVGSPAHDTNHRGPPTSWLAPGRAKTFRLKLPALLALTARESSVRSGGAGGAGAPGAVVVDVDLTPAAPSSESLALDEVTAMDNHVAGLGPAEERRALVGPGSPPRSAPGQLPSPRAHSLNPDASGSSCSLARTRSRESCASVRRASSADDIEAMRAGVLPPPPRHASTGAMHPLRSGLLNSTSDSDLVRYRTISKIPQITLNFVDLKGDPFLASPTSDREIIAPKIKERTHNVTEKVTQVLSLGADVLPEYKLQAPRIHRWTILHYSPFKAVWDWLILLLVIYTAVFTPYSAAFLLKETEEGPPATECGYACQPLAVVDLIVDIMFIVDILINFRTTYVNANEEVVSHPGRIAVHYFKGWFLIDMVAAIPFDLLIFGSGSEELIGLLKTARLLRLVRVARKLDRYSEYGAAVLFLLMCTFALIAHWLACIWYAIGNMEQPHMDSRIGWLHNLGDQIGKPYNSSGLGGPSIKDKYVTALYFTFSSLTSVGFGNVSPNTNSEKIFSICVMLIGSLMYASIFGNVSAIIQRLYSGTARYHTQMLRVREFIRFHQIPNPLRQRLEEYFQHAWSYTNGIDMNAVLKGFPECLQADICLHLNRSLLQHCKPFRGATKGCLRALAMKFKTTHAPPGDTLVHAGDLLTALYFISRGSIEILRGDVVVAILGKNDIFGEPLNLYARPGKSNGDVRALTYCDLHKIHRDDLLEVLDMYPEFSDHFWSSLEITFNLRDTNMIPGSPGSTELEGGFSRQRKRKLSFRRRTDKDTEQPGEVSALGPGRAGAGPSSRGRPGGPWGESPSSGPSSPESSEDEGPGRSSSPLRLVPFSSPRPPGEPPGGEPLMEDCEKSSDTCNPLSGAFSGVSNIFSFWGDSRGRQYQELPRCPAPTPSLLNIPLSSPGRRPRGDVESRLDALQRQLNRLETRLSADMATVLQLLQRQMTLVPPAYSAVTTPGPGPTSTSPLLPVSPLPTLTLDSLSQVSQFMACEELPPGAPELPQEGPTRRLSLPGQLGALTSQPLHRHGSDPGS

[19] = Metabolic stability in human liver microsomes assessed as compound remaining at 45 mins in presence of NADPH by LC-MS/MS analysis; assay type: ADME, microsome; conditions: read-out: Stability
[20] = system: Human immunodeficiency virus 1; experiment: Antiviral activity against ENV pseudotyped CCR5-tropic HIV1 subtype D QA013.70I.ENV.M12; assay type: functional; conditions: Human immunodeficiency virus 1, subtype D QA013.70I.ENV.M12; method in brief: as §2
[21] = system: Human immunodeficiency virus 1; experiment: microbe, parasite or virus in culture; conditions: Human immunodeficiency virus 1, AC10.0, clone 29
[22] = system: Human immunodeficiency virus 1; experiment: microbe, parasite or virus in culture; conditions: Human immunodeficiency virus 1, subtype A/G CRF02_AG clone 263
[23] = (§3) Cytotoxicity against human TZM-bl cells incubated for 3 days by XTT assay; assay type: cell-based; conditions: TZM-bl cells
Method in brief: (§4)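 TZM-bl cells, 1 x 10^4/well, cultured overnight at 37 °C. Compounds added at graded concentrations for three days.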

[24] = system: Human immunodeficiency virus 1; experiment: Antiviral activity against ENV pseudotyped CCR5-tropic HIV1 p9021_14.B2.4571; assay type: functional; conditions: Human immunodeficiency virus 1, p9021_14.B2.4571
MT2 = experiment: Cytotoxicity against human MT2 cells incubated for 4 days by XTT assay; assay type: cell-based; conditions: mt2, 96 h, 96 h
Method in brief: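 Run alongside the MT-2 multicycle infection assay. Compound at graded concentrations mixed with an equal volume of MT-2 cells (10^5 cells/ml). Medium replaced next day and culture continued four days.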

[25] = system: Human immunodeficiency virus 1; experiment: Antiviral activity against ENV pseudotyped CCR5-tropic HIV1 p1054.TC4.1499; assay type: functional
[26] = Aqueous solubility of the compound at 1 to 100 uM in PBS at pH 7.4 after 2 hrs by turbidimetric analysis; assay type: physicochemical
Method in brief: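 DMSO stocks diluted 1:100 into phosphate-buffered saline pH 7.4, giving 1, 3, 10, 30 and 100 µM final in 1% DMSO. Seven replicate wells per concentration, incubated 2 h at 37 °C, absorbance read at 620 nm. Solubility taken as the concentration giving absorbance above the 1% DMSO vehicle.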

[27] = system: Human immunodeficiency virus 1; experiment: microbe, parasite or virus in culture; conditions: Human immunodeficiency virus 1, subtype C QB099.391 M.ENV.B1
[28] = Intrinsic clearance in human liver microsomes assessed per mg protein in presence of NADPH by LC-MS/MS analysis; assay type: ADME, microsome; conditions: read-out: CLH
Cytochrome P450 3A4 = Cytochrome P450 3A4 (Homo sapiens, UniProt P08684); experiment: Inhibition of CYP3A4 in human liver microsomes using midazolam as substrate after 5 mins in presence of NADPH by LC-MS/MS analysis; assay type: ADME
Cytochrome P450 3A4, sequence (P08684 whole entry): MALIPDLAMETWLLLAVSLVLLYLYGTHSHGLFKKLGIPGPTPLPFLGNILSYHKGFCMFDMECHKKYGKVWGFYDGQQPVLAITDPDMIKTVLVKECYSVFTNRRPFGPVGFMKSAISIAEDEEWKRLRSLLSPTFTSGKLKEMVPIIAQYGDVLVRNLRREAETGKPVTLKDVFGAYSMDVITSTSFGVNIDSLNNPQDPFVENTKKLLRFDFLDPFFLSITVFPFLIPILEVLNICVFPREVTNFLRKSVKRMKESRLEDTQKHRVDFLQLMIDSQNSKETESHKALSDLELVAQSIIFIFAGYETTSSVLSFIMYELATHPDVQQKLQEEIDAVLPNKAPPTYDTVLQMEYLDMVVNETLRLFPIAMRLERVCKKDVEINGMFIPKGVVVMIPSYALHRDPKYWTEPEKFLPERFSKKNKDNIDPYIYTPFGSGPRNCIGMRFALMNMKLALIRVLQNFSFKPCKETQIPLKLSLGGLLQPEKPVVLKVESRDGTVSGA

[29] = system: Human immunodeficiency virus 1; experiment: Antiviral activity against ENV pseudotyped CCR5-tropic HIV1 subtype D QD435.100M.ENV.A4; assay type: functional; conditions: Human immunodeficiency virus 1, subtype D QD435.100M.ENV.A4; method in brief: as §2
[30] = system: Human immunodeficiency virus 1; experiment: Antiviral activity against HIV1 HXB2 pseudovirus infected in human TZM-bl cells assessed as inhibition of viral entry treated 4 hrs post infection measured after 48 hrs by luciferase reporter gene assay; assay type: functional
[31] = system: Human immunodeficiency virus 1
[32] = system: Human immunodeficiency virus 1; experiment: microbe, parasite or virus in culture; conditions: Human immunodeficiency virus 1, subtype A/E CRF01_AE clone 269
[33] = system: Human immunodeficiency virus 1; experiment: microbe, parasite or virus in culture; conditions: Human immunodeficiency virus 1, subtype C ZM109F.PB4
[34] = system: Human immunodeficiency virus 1; experiment: microbe, parasite or virus in culture; conditions: Human immunodeficiency virus 1, subtype C Du 172, clone 17
[35] = system: Human immunodeficiency virus 1; experiment: microbe, parasite or virus in culture; conditions: Human immunodeficiency virus 1, subtype B p1058_11.B11.1550
[36] = system: Human immunodeficiency virus 1; experiment: Antiviral activity against ENV pseudotyped CCR5-tropic HIV1 p9014_01.TBI.4769; assay type: functional; conditions: Human immunodeficiency virus 1, p9014_01.TBI.4769; method in brief: as §2
TZM = experiment: as §3; assay type: cell-based; conditions: tzm, 72 h; method in brief: as §4
[37] = system: Human immunodeficiency virus 1; remark: listed apart in the source
[38] = system: Human immunodeficiency virus 1; experiment: microbe, parasite or virus in culture; conditions: Human immunodeficiency virus 1, subtype C 6055-2, clone 3
[39] = system: Human immunodeficiency virus 1; experiment: Antiviral activity against HIV1 3B infected in human MT2 cells assessed as inhibition of p24 antigen production pretreated with virus for 30 mins followed by 4 days incubation with cells by sandwich ELISA based multicycle infection assay; assay type: functional, cell-based
Method in brief: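 MT-2 cells were infected with HIV-1 IIIB at 100 TCID50 and preincubated 30 min with graded compound concentrations. Medium was replaced next day. Supernatants were collected 4 days post-infection, lysed with equal volume 5% Triton X-100, and p24 was measured by sandwich ELISA. IC50 came from percent inhibition of p24.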

[40] = system: Human immunodeficiency virus 1; experiment: microbe, parasite or virus in culture; conditions: Human immunodeficiency virus 1, subtype C CAP210.2.00.E8

Compound	fraction unbound at 5 µM [1]	Papp A→B at 10 µM [3] [×10⁻⁶ cm/s]	IC50 [4] [nM]	IC50 (Cytochrome P450 2D6) [nM]	IC50 (Cytochrome P450 2C19) [nM]	IC50 [8] [nM]	IC50 [9] [nM]	Papp B→A at 10 µM [10] [×10⁻⁶ cm/s]	IC50 (Cytochrome P450 2C9) [nM]	IC50 [14] [nM]	IC50 [15] [nM]	IC50 [16] [nM]	IC50 [17] [nM]	IC50 [18] [nM]	remaining at […] [19] [%]	IC50 [20] [nM]	IC50 [22] [nM]	IC50 [24] [nM]	CC50 (MT2) [nM]	solubility kinetic at 2 h [26] [µM]	further results
NCC(NC(=O)c1ccc(-c2cc(F)c(Cl)c(F)c2)[nH]1)c1ncc(CO)s1 (stereo in doubt)	0.1	1.17	330	> 25000	> 25000	13300	> 25000	17.2	> 25000	26000	940	8400	520	14100	97.4	500	600	310	37000	65 (≈ 26.8 µg/mL)	IC50 [2]: 510 nM; IC50 [5]: 270 nM; IC50 [6]: 600 nM; IC50 [7]: 500 nM; IC50 [11]: 320 nM; IC50 [12]: 310 nM; IC50 [13]: 500 nM; IC50 [21]: 500 nM; CC50 at 72 h [23]: 39500 nM; IC50 ([25]; Human immunodeficiency virus 1, p1054.TC4.1499): 650 nM; IC50 [27]: 510 nM; microsomal CLint [28]: < 10 µL/min/mg; IC50 (Cytochrome P450 3A4): > 25000 nM; IC50 [29]: 320 nM
Cc1cn([C@H]2C[C@H](N=[N+]=[N-])[C@@H](CO)O2)c(=O)[nH]c1=O [ZIDOVUDINE]	–	–	–	–	–	–	–	–	–	–	–	–	–	–	–	–	–	–	–	–	inhibition (INH) [30]: 50%
Cc1ccc(-c2ccc(C(=O)NC(CN)c3ncc(CO)s3)[nH]2)cc1F (stereo in doubt)	0.04	2.56	340	> 25000	> 25000	8300	8010	19.5	> 25000	42900	550	7200	300	9980	101	240	500	220	38000	> 100	IC50 [31]: 400 nM; IC50 [32]: 300 nM; IC50 [33]: 200 nM; IC50 [34]: 620 nM; IC50 [35]: 280 nM; IC50 [36]: 310 nM; CC50 (TZM): 38800 nM; IC50 [37]: 400 nM; IC50 [25]: 400 nM; IC50 [38]: 220 nM; IC50 [39]: 760 nM; IC50 [27]: 350 nM; microsomal CLint [28]: < 10 µL/min/mg; IC50 [40]: 490 nM; IC50 (Cytochrome P450 3A4): > 25000 nM
